Screening results deposited in PubChem by several laboratories.
Rows were chosen to be rich in hits. Some 5.7% of all compounds tested hit in one or more screens of this group.
Calb FLC – C. albicans growth modulation with fluconazole. growth inhibition, % (test concentration not listed). AID 1979. C. albicans CaCi-2 (fluconazole-resistant clinical isolate) + fluconazole, Alamar Blue growth, 48 h. 300,000 compounds, 0.57% hits;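 active = growth inhibition above about 58% in most replicates, limit read from the data, passing the limit was not always enough; inconclusive = exactly half the replicates above a set limit; inactive = most replicates below a set limit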;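 note: all wells also contain fluconazole at 8 µg/ml as a sub-toxic cotreatment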
Beta cell apopt – blocks beta cell apoptosis; protection from apoptosis, % (no concentration beside the values); INS-1E cytokine-induced death, ATP luminescence, 48 h; percent of positive-control rescue, neutral wells zero; AID 435005; 300,000 compounds, 0.8% hits;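 active = Every replicate reaches about 75%, or at least half do and their mean reaches it too, limit read from the data; inconclusive = At least half of replicates reach the limit but their mean does not; inactive = Under half of replicates reach the limit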;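 note: higher means more ATP so stronger rescue from cytokine killing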
T cruzi inh – blocks replication of Trypanosoma cruzi. 300,000 compounds, 1.4% hits. T. cruzi beta-gal in NIH3T3, luminescence, 90 h. AID 1885. inhibition, % (no concentration beside the values);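 active = mean inhibition across valid replicates above about 55%, limit read from the data; inconclusive = mean below that limit but half or more replicates reach it; inactive = mean below it, under half of replicates reach it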;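 note: signal also drops with host cell toxicity which is not excluded here; higher percent means less beta-gal luminescence so fewer parasites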
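System: mouse NIH/3T3 fibroblasts infected with β-gal-expressing T. cruzi Tulahuen C4 / Input: NIH/3T3 cells, 5,000 per well / Buffer or medium: Low-serum DMEM with 2% FBS / Probe or stimulus: 5000 reporter trypomastigotes per well / Schedule: ≥90 h infection period, 3 h prior cell attachment / Measured by: GalScreen luminescence, 60 min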
CSC inhib – blocks cancer stem cells. 300,000 compounds, 1.1% hits. inhibition, % at 7.5 µM. cancer stem cell-like cells viability, luminescence; in the data active = inhibition above about 75%; inconclusive = no clear call, values can overlap the other calls; tested in HMLE shEcad cells
SKKanGAS inh – blocks kanamycin growth of S. pyogenes SKKanGAS strain. AID 1662. BacTiter-Glo, 6 h. 300,000 compounds, 1.3% hits. inhibition, % at 7.5 µM;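 active = mean replicate score, as percent of positive control median, at least 50; inconclusive = mean below 50 but one replicate at or above 50; inactive = mean and every replicate below 50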;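 note: strain carries kanamycin resistance gene driven by streptokinase promoter and grows in 40 µg/ml kanamycin; loss of luminescence reflects streptokinase promoter inhibition or plain growth inhibition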
Mdm2 MdmX PPI – inhibitors of human Mdm2/MdmX interaction. SaOS-2 split-luciferase Mdm2/MdmX complementation, luminescence. inhibition, % at 8 µM. 330,000 compounds, 3% hits;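 active = inhibition of at least 50% at 8 µM in the primary screen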
Of the large screens only hits and unclear results are named; the others gave an inactive call.

Cc1[nH]c2ccccc2c1/C=N/NC(=O)c1cccs1	none
N#C/C(=C(/O)COC(=O)c1ccccc1O)c1nc2ccccc2s1	Calb FLC 83
C[C@@H]1CC[C@H]2C(=O)N3[C@@H](CC[C@@H](C)[C@@H]3c3ccc(Br)cc3)C(=O)N2[C@H]1c1ccc(Br)cc1	CSC inhib 79
CNc1ccc(C(=O)OCC(=O)NC(=O)NC2CCCC2)cc1[N+](=O)[O-]	none (no result: Calb FLC, T cruzi inh, SKKanGAS inh)
CCOC(=O)c1cnc2ccc(C)cc2c1Nc1ccc(N2CCOCC2)cc1	Calb FLC 96
Cc1ccccc1OCCC(=O)Nc1ccc(S(=O)(=O)N(C)C2CCN(C)CC2)cc1	T cruzi inh 58.4
CCN(CC(=O)Nc1c(F)cccc1F)C(=O)c1cccc(-n2cnnn2)c1	none (no result: Calb FLC, Beta cell apopt, T cruzi inh, CSC inhib, SKKanGAS inh)
N#Cc1ccc(-c2ccc(OCC(O)CN3CCCCC3)cc2)cc1 (stereo not given)	T cruzi inh 62
C[C@H](NS(=O)(=O)c1ccc2c(c1)OCCCO2)C(=O)N1CCN(c2ccc(F)cc2)CC1	none (no result: Calb FLC, T cruzi inh, CSC inhib, SKKanGAS inh)
CC1CCC(NS(=O)(=O)c2ccc(N3CCCC3=O)cc2)CC1 (stereo not given)	none
CCC(=O)C1CCCN(C(=O)CCc2nnc(C3(c4ccc(Cl)cc4)CCC3)o2)C1 (stereo not given)	none
CCCCCc1cc(O)c2c(C)cc(=O)oc2c1	Beta cell apopt 130
COc1ccc(-n2nc(C)c3c(=O)c4c([nH]c32)CCCC4)cc1	T cruzi inh 62
O=C(Cn1ncc2c3ccccc3n(Cc3ccccc3F)c2c1=O)NCC1CCCO1 (stereo not given)	none
COc1cc(CCCN2CCNC[C@@H]2Cc2ccc(O)cc2)cc(OC)c1OC	none
Cc1cccc2c1NC(=O)/C2=C\C(=O)c1cccs1	CSC inhib 82.6
O=C(NCc1ccc(F)cc1)N1CCN(C(=O)c2ccccc2)CC1	none (no result: Calb FLC, Beta cell apopt, T cruzi inh, CSC inhib, SKKanGAS inh)
CCc1cc2c(=O)n(CCCOC)c(SCC(=O)Nc3oc(C)c4c(C)n[nH]c(=O)c34)nc2s1	none
COc1cc(CNc2ccc(N3CCCC3)cc2)cc(Cl)c1OC	Calb FLC 87, T cruzi inh 73
COc1cccc([C@@H]2Oc3ccc(OC)cc3C(=O)[C@H]2OC(=O)N[C@H](C)C2CCCCC2)c1	none
Cc1c(Cl)cccc1NC(=O)CCN1CCOCC1	none
CCOC(=O)c1sc(=NC(=O)c2ccc(C)cc2)n(C)c1C	none
Cc1cc(C)c(OCCCCN(C)C)c(Br)c1	T cruzi inh 70
Cc1cccc(CN2CCN(CCCc3ccccc3)CC2)c1	T cruzi inh 62.9 (no result: CSC inhib)
O=S(=O)(Nc1ccc(-c2nnc(SCc3ccc(Cl)cc3)o2)cc1)c1ccccc1	CSC inhib 92
COc1ccc(-c2nc(CS(=O)CC(=O)NCCN3CCCCC3C)c(C)o2)cc1OC (stereo not given)	none
COc1ccc(CNC(=O)C2CSC(=O)C2)cc1 (stereo not given)	T cruzi inh 56
O=C(COc1ccc(Cl)cc1Cl)N1CCNC1=O	none (no result: Calb FLC, T cruzi inh, CSC inhib, SKKanGAS inh)
Cc1ccc(NC(=O)NCc2cccnc2)cc1C	none
CNc1nc(N/N=C/c2cc3c(cc2[N+](=O)[O-])OCO3)nc(Nc2ccccc2)n1	Beta cell apopt 98.1, T cruzi inh 71.5
CN1c2ccsc2/C(=N/Nc2ccccc2)CS1(=O)=O	SKKanGAS inh 59.7
O=[N+]([O-])c1cc(Br)c(O)c(/C=N/Nc2nnnn2-c2cccc3ccccc23)c1	SKKanGAS inh 66 (no result: Beta cell apopt)
O=C(NC(=Nc1nc2ccccc2o1)NC(=O)c1ccccc1)c1ccccc1	none
CO/N=C(\C(=O)N[C@@H]1C(=O)N2C(C(=O)O)=C(COC(N)=O)CS[C@H]12)c1ccco1	SKKanGAS inh 102.5 (no result: Calb FLC)
COc1ccc(F)cc1C(=O)C1CCCN(Cc2cnc(N3CCCC3)s2)C1 (stereo not given)	T cruzi inh 56.6
Cc1ccc(N2C(=O)c3ccccc3NC2C(C)Cc2ccc3c(c2)OCO3)cc1 (stereo not given)	T cruzi inh 55.2
O=C(CCc1nc(-c2ccccc2Cl)no1)NC1CCCCC1	none (no result: CSC inhib)
C=CC[C@H](CC(=O)N(CCO)Cc1ccccc1)C(=O)N[C@@H](COC(=O)[C@H](CC=C)CC(=O)OC(C)(C)C)Cc1c[nH]c2ccccc12	none (no result: Calb FLC, T cruzi inh, SKKanGAS inh)
CCCC(=O)Nc1ccc(C(=O)COC(=O)c2cc(C)oc2C)cc1	none (no result: Calb FLC, T cruzi inh, CSC inhib, SKKanGAS inh)
COc1ccc(-n2nc(C)c3sc(C)nc3c2=O)cc1	none
COc1ccc(-c2nc(-c3cccs3)c(-c3cccs3)[nH]2)cc1O	SKKanGAS inh 61
CN1/C(=C\C(=O)C[n+]2ccc(C(=O)c3ccccc3)cc2)C(C)(C)c2ccccc21	Calb FLC 98, Beta cell apopt 103
COC(=O)c1ccc(NC(=O)c2ccc(NC(=O)c3ccco3)cc2)cc1	none
Cc1nn(CC(=O)OCC(=O)c2ccccc2)c(C)c1[N+](=O)[O-]	none (no result: Calb FLC, T cruzi inh, SKKanGAS inh)
O=C(Nc1ccccc1-c1nnc(SCc2ccc(Cl)cc2)o1)c1ccccc1	T cruzi inh 71 (no result: CSC inhib)
COc1cc(CNc2ccc(CNc3ncn[nH]3)cc2)ccc1OCc1ccccc1	CSC inhib 90
c1cncc(-c2nc(N3CCOCC3)c3c4c(sc3n2)CCC4)c1	none
COc1cc(OC)c2nc(C)c3c(c2c1)N(c1ccc(O)cc1)CC3	T cruzi inh 82.9 (no result: Mdm2 MdmX PPI)
COC(=O)c1ccc(C(=O)N2CCCC(N3CCN(c4ccc(F)cc4)CC3)C2)nc1 (stereo not given)	none
Cc1ccc(C(=O)Nc2nc3ccccc3c(=O)s2)cc1	Calb FLC 87 (no result: Beta cell apopt, CSC inhib)
Cc1cc(Cl)ccc1OCC(=O)Nc1nc(-c2cccnc2)cs1	none
COc1ccc(CCNC(=O)CSc2nnc3ccc(-c4ccccn4)nn23)cc1OC	none
O=C(NNC(=O)c1cc2ccccc2cc1O)c1cccs1	Calb FLC 91
COc1ccc(-n2c(-c3ccc(Cl)cc3)c[n+]3c2CCCCC3)cc1	Beta cell apopt 125.2
O=[N+]([O-])c1ccc(O)c2ncccc12	Calb FLC 98.9, Beta cell apopt 97.0, T cruzi inh 73.6, CSC inhib 82.2
COc1cc(C(=O)N(Cc2ccccc2)c2cccc(C)c2)ccc1OC(F)F	none
Cc1cc(Cl)ccc1NC(=S)NCc1ccc(F)cc1	none (no result: Beta cell apopt)
COc1ccc(C(=O)Nc2ccccc2-c2nnn(CC(=O)NCc3ccco3)n2)cc1	none (no result: Beta cell apopt)
OC(CN1CCN(Cc2ccccc2)CC1)c1ccc(Br)cc1 (stereo not given)	T cruzi inh 57
COc1ccc(CC(=O)Nc2cccc(-c3nnc(-c4ccco4)o3)c2)cc1	none
COc1ccc(C(=O)N/N=C(\C)Cn2cnc([N+](=O)[O-])n2)cc1	T cruzi inh 55.9
O=C1Nc2cc(Cl)ccc2Nc2cscc21	none
CCn1c(O)c(/C=N/N=C/c2ccccc2)c2ccc(C3=NNC(=O)CC3)cc21	SKKanGAS inh 52 (no result: CSC inhib)
